Results reported in ChEMBL document CHEMBL2040833, “Metabolism-based synthesis, biologic evaluation and SARs analysis of O-methylated analogs of quercetin as thrombin inhibitors” (Eur J Med Chem, 2012).

What was measured:
[1] = target: Thrombin (Oryctolagus cuniculus) (UniProt Q28731); assay: Inhibition of thrombin in New Zealand rabbit plasma assessed as thrombin time at 100 uM after 3 mins by coagulometry
Procedure, shortened: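 Using citrated rabbit platelet-poor plasma, 40 µl PPP was held 3 min at 37 °C, then 40 µl thrombin solution and 20 µl sample (in 80% ethanol) were added for 3 min at 37 °C. Clotting time was measured by coagulometer with a commercial kit, and prolongation was scored.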

[2] = target: Thrombin (Oryctolagus cuniculus) (UniProt Q28731); assay: Inhibition of thrombin in New Zealand rabbit plasma assessed as activated partial thromboplastin time at 100 uM after 3 mins by coagulometry
Procedure, shortened: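 Sample in 80% ethanol; 10 µl sample and 50 µl PPP incubated with 50 µl APTT-activating agent 3 min at 37 °C, then 50 µl CaCl2 added; clotting time by coagulometer with commercial kit; prolongation scored.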

[3] = target: Thrombin (Oryctolagus cuniculus) (UniProt Q28731); assay: Inhibition of thrombin in New Zealand rabbit plasma assessed as fibrinogen level at 100 uM by coagulometry
Procedure, shortened: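 Citrated rabbit platelet-poor plasma (3000 rpm 10 min). 10 µl PPP incubated with 90 µl imidazole buffer 3 min at 37 °C, then 50 µl FIB agent and 10 µl sample (in 80% ethanol) added; fibrinogen content read on coagulometer with commercial kit; reduction in FIB content scored.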

[4] = target: Thrombin (Oryctolagus cuniculus) (UniProt Q28731); assay: Inhibition of thrombin in New Zealand rabbit plasma assessed as prothrombin time at 100 uM by coagulometry
Procedure, shortened: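 40 µl PPP preincubated 3 min at 37 °C, then 40 µl thromboplastin agent plus 20 µl sample (in 80% ethanol) added; clotting read by coagulometer with commercial kit; activity expressed as INR increase.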

Structure (SMILES) | TT [1] [s] | APTT [2] [s] | Activity [3] [g/L] | PT [4] [s]
COc1ccc(-c2oc3cc(O)cc(O)c3c(=O)c2O)cc1OC | 9.9 | 58.7 | 6.6 | 5.8
COc1cc(O)c2c(=O)c(OC)c(-c3ccc(OC)c(OC)c3)oc2c1 | 14.2 | 42.4 | 8.4 | 5.4
COc1cc(O)c2c(=O)c(OC)c(-c3ccc(OC)c(O)c3)oc2c1 | 14.9 | 61.7 | 5.3 | 6
COc1cc(O)c2c(=O)c(O)c(-c3ccc(O)c(O)c3)oc2c1 | 23 | 72.6 | 5.4 | 6.8
COc1c(-c2ccc(O)c(O)c2)oc2cc(O)cc(O)c2c1=O | 22.9 | 50.2 | 4.7 | 4.8
COc1ccc(-c2oc3cc(O)cc(O)c3c(=O)c2O)cc1O | 16.6 | 49.8 | 7.5 | 6.9
O=c1c(O)c(-c2ccc(O)c(O)c2)oc2cc(O)cc(O)c12 | 19.2 | 30.3 | 5.8 | 6.2
COc1cc(-c2oc3cc(O)cc(O)c3c(=O)c2O)ccc1O | 20.5 | 82.3 | 5.4 | 5.3
COc1cc(OC)c2c(=O)c(OC)c(-c3ccc(OC)c(OC)c3)oc2c1 | 11.6 | 40.3 | 8.9 | 5.2
COc1cc(OC)c2c(=O)c(O)c(-c3ccc(O)c(O)c3)oc2c1 | 21.8 | 67.6 | 5.1 | 6.9
COc1c(-c2ccc(O)c(O)c2)oc2cc(O)cc(OC)c2c1=O | 20 | 63.7 | 5.4 | 5.7
COc1cc(-c2oc3cc(O)cc(OC)c3c(=O)c2O)ccc1O | 22.3 | 57.6 | 6.2 | 5.8
COc1cc(O)c2c(=O)c(OC)c(-c3ccc(O)c(O)c3)oc2c1 | 22.5 | 54.7 | 7.3 | 7.3
COc1cc(O)c2c(=O)c(O)c(-c3ccc(OC)c(O)c3)oc2c1 | 14.8 | 46.2 | 5.9 | 7.4
COc1cc(O)cc2oc(-c3ccc(O)c(O)c3)c(O)c(=O)c12 | 19.4 | 49.2 | 5 | 7.6
COc1ccc(-c2oc3cc(O)cc(OC)c3c(=O)c2O)cc1OC | 15.9 | 49.3 | 7.9 | 5.1
